Results taken from ChEMBL document CHEMBL1125632, “Synthesis and copper-dependent antimycoplasmal activity of amides and amidines derived from 2-amino-1,10-phenanthroline” (1991).
Values after ≈ are worked out from the molar mass of the structure shown. One block for each compound: values may come before it.

Experiments:
[1] = system: Mycoplasmoides gallisepticum; assay: Minimum inhibitory concentration measured against Mycoplasma gallisepticum K514 in the presence of extra copper; assay type: functional
How it was run: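 M. gallisepticum K514 grown in modified Adler medium (peptone, yeast extract, glucose, horse serum, benzylpenicillin, phenol red, pH 8.0) with CuSO4 at 40 μM final. Compounds in DMSO (1.25% final), serial 2-fold dilutions in duplicate over 3 nM–100 μM. 3 mL medium plus 1 mL fresh culture, incubated 24 h at 37 °C. MIC is the lowest concentration with no phenol-red colour change.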

[2] = system: Mycoplasmoides gallisepticum; assay: Minimum inhibitory concentration measured against Mycoplasma gallisepticum K514 in the absence of extra copper; assay type: functional
How it was run: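 M. gallisepticum K514 grown in modified Adler medium (peptone, yeast extract, glucose, heat-inactivated horse serum, benzylpenicillin, phenol red, pH 8.0). No added copper. Compounds dissolved in DMSO (final 1.25%) and tested as serial 2-fold dilutions in duplicate, 3 nM to 100 μM. Tubes with 3 mL medium received 1 mL fresh culture and were held 24 h at 37 °C. MIC is the lowest concentration giving no indicator colour change.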

Compound: CCCCc1ccc2ccc3ccc(NC(=O)c4ccc(C)cc4)nc3c2n1
- MIC [1]: 0.37 µM
- MIC [2]: > 100 µM

Compound: CC[C@H]1OC(=O)C[C@@H](O)[C@H](C)[C@@H](O[C@@H]2O[C@H](C)[C@@H](O[C@H]3C[C@@](C)(O)[C@@H](O)[C@H](C)O3)[C@H](N(C)C)[C@H]2O)[C@@H](CC=O)C[C@@H](C)C(=O)/C=C/C(C)=C/[C@@H]1CO[C@@H]1O[C@H](C)[C@@H](O)[C@@H](OC)[C@H]1OC [TYLOSIN]
- MIC [1]: 0.1 µM
- MIC [2]: 0.1 µM (≈ 0.0916 µg/mL)

Compound: O=C(Nc1ccc2ccc3cccnc3c2n1)c1ccccc1
- MIC [1]: 0.023 µM
- MIC [2]: > 100 µM

Compound: COc1ccc(C(=O)Nc2ccc3ccc4cccnc4c3n2)cc1
- MIC [1]: 0.046 µM
- MIC [2]: > 100 µM

Compound: CCCCc1ccc2ccc3ccc(NC(=O)c4ccc(Cl)c(Cl)c4)nc3c2n1
- MIC [1]: 1.5 µM
- MIC [2]: > 100 µM

Compound: CCCCC(CC)C(=O)Nc1ccc2ccc3cccnc3c2n1 (configuration not stated)
- MIC [1]: 0.23 µM
- MIC [2]: > 100 µM

Compound: O=C(Nc1ccc2ccc3cccnc3c2n1)c1ccc(Cl)c(Cl)c1
- MIC [1]: 0.095 µM
- MIC [2]: > 100 µM

Compound: CCCCc1ccc2ccc3ccc(NC(=O)c4ccccc4)nc3c2n1
- MIC [1]: 0.2 µM
- MIC [2]: > 100 µM

Compound: N=C(Nc1ccc2ccc3cccnc3c2n1)c1ccc(Cl)cc1
- MIC [1]: 0.2 µM
- MIC [2]: > 100 µM

The remaining lines, values ahead:

- MIC [1]: 0.37 µM
- MIC [2]: > 100 µM
Compound: CCCCCCCCCC(=O)Nc1ccc2ccc3cccnc3c2n1

- MIC [1]: 0.05 µM
- MIC [2]: > 100 µM
Compound: O=C(Nc1ccc2ccc3ccc(NC(=O)c4ccccc4)nc3c2n1)c1ccccc1

- MIC [1]: 0.2 µM
- MIC [2]: > 100 µM
Compound: N=C(Nc1ccc2ccc3cccnc3c2n1)c1ccc(Cl)c(Cl)c1

- MIC [1]: 0.75 µM
- MIC [2]: > 100 µM
Compound: CCCCc1ccc2ccc3ccc(NC(=O)c4ccc(Cl)cc4)nc3c2n1

- MIC [1]: 3.1 µM
- MIC [2]: > 100 µM
Compound: Nc1ccc2ccc3cccnc3c2n1

- MIC [1]: 0.023 µM
- MIC [2]: > 100 µM
Compound: Cc1ccc(C(=O)Nc2ccc3ccc4cccnc4c3n2)cc1

- MIC [2]: 700 µM
Compound: CUPRIC SULFATE

- MIC [1]: 0.8 µM
- MIC [2]: > 100 µM
Compound: Nc1ccc2ccc3ccc(N)nc3c2n1

- MIC [1]: 0.023 µM
- MIC [2]: > 100 µM
Compound: O=C(Nc1ccc2ccc3cccnc3c2n1)c1ccc(Cl)cc1

- MIC [1]: 0.2 µM
- MIC [2]: > 100 µM
Compound: N=C(Nc1ccc2ccc3cccnc3c2n1)c1ccccc1
